pIC50, pKi: −log10 of the molar value. Active and inactive are the calls of the source.
Tests used:
Onchocerca ochengi [1] = assay: Antiparasitic activity against Onchocerca ochengi assessed as effect on microfilarial mobility at 5 ug/ml measured every 24 hrs for 120 hrs by inverted microscopic analysis; type: functional
How it was run: (§1)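 Microfilariae isolated from cattle skin snips; ≥15 per well cocultured on a confluent monkey kidney epithelial feeder layer in RPMI-1640 complete medium (25 mM HEPES, 5% newborn calf serum, pH 7.4) with compound, 37 °C, 5% CO2, 5 days, no medium change. Motility scored by inverted microscope every 24 h. Viability checked at 120 h. Duplicate wells. Active = 100% motility loss versus control.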

Onchocerca ochengi [2] = assay: Antiparasitic activity against Onchocerca ochengi assessed as effect on microfilarial mobility at 10 ug/ml measured every 24 hrs for 120 hrs by inverted microscopic analysis; type: functional; how it was run: as §1
Onchocerca volvulus [3] = assay: Antiparasitic activity against Onchocerca volvulus assessed as larval toxicity at 100 uM after 6 days by using inverted microscopic analysis; type: functional, organism-based
HEK-293T [4] = assay: Protonophoric activity in human HEK293T cells assessed as mitochondrial membrane depolarization at 50 uM after 10 mins by flow cytometric analysis; type: functional, cell-based
How it was run: (§2)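 HEK-293T/17 cells were trypsinized and resuspended at 1 × 10^6/mL in PBS. They were exposed to 50 μM compound (valinomycin control 200 nM) for 10 min at 37 °C, then stained with the JC-1 potential probe for 10 min at 37 °C. Cells were washed and analysed by flow cytometry using FL-1 green and FL-2 red channels.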

Onchocerca volvulus [5] = assay: Antiparasitic activity against Onchocerca volvulus assessed as inhibition of L3 to L4 larval molting at 100 uM after 6 days by using inverted microscopic analysis; type: functional
How it was run: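 Cryopreserved O. volvulus L3 larvae thawed at 37 °C, washed in NCTC/IMDM (1:1) with glutamine, penicillin and streptomycin, then set at […] worms per well in complete medium with 20% heat-inactivated FCS. Each well received 1.5 × 10^5 normal PBMCs; 10 wells per treatment, with DMSO and medium controls. Incubated at 37 °C in 5% CO2 for 6 days. Molting is scored by inverted microscopy as L4 larvae plus empty L3 casts.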

Chitinase = target: T1, Chitinase (Onchocerca volvulus, UniProt Q25615); assay: Inhibition of Onchocerca volvulus L3 larvae chitinase using 4-methylumbelliferyl-N,N',N''-beta-chitotrioside as a profluorescent substrate after 10 mins by fluorometric analysis
T1 sequence (Q25615 whole entry): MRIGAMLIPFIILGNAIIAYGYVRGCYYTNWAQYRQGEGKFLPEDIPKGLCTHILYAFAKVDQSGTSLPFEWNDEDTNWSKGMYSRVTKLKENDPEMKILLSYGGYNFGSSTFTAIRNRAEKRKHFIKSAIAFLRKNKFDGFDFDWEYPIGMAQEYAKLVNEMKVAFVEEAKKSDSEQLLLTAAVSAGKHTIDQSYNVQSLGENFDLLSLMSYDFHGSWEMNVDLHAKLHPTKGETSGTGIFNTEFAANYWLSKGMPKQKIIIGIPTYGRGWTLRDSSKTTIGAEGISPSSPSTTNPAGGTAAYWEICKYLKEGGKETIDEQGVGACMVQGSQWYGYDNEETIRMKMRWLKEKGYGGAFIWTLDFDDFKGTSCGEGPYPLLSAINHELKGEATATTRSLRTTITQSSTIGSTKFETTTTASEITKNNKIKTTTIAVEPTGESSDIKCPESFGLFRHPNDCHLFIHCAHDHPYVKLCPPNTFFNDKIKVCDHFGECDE
How it was run: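 OvCHT1 (1.25 units) with 20 μM 4-methylumbelliferyl-N,N',N''-β-chitotrioside in 200 mM NaCl, 20 mM Na3PO4 (pH 6.0), 1.0 mM EDTA and 0.5% DMSO at 37 °C. Screening used 25 μM compound, with a no-compound blank. Fluorescence increase is read over 10 min (ex 350 nm, em 440 nm). Triplicate reactions.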

Onchocerca volvulus [6] = assay: Antiparasitic activity against Onchocerca volvulus assessed as inhibition of L3 to L4 larval molting at 25 uM after 6 days by using inverted microscopic analysis; type: functional, organism-based
How it was run: (§3)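 Cryopreserved L3 thawed at 37 °C and washed. 5–10 larvae per well in complete medium with 20% heat-inactivated FCS plus 1.5 × 10^5 normal PBMCs. 10 wells per treatment. Compounds tested singly or as a 1:1 pair. DMSO and medium controls included. Incubated at 37 °C, 5% CO2. Molting scored on day 6 by inverted microscope as L4 plus empty L3 cast. Reported as percent molting.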

Onchocerca volvulus [7] = assay: Antiparasitic activity against Onchocerca volvulus assessed as inhibition of L3 to L4 larval molting at 50 uM after 6 days by using inverted microscopic analysis; type: functional, organism-based; how it was run: as §3
HEK-293T [8] = assay: Protonophoric activity in human HEK293T cells assessed as mitochondrial membrane depolarization at 50 uM after 10 mins by flow cytometric analysis relative to closantel; type: functional, cell-based; how it was run: as §2
HEK-293T [9] = assay: Protonophoric activity in human HEK293T cells assessed as mitochondrial membrane depolarization at 50 uM after 10 mins by flow cytometric analysis relative to valinomycin; type: functional, cell-based; how it was run: as §2
HEK-293T [10] = assay: Protonophoric activity in human HEK293T cells assessed as mitochondrial membrane depolarization at 200 uM after 10 mins by flow cytometric analysis; type: functional, cell-based
How it was run: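 HEK-293T/17 cells trypsinized and resuspended at 1 × 10^6 cells/mL in PBS. Compound exposure is 10 min at 37 °C, with valinomycin as the depolarization control. JC-1 is then added for another 10 min at 37 °C. Cells are washed and analysed by flow cytometry in the green (FITC) and red (PE) channels for mitochondrial membrane polarization.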

SMILES	motility % at 5 µg/mL (Onchocerca ochengi [1])	motility % at 10 µg/mL (Onchocerca ochengi [2])	pIC50 (Chitinase)	other results
O=C(Nc1ccc(Cl)cc1)c1cc(I)ccc1O	100%	100%		
COc1ccc(NC(=O)c2cc(C(C)C)cc(C(C)C)c2O)cc1	50%	25%		
O=C(Nc1ccc(I)cc1)c1cc(I)cc(I)c1O	100%	100%	6.20	Activity (Onchocerca volvulus [3]): inactive; Activity (HEK-293T [4]): inactive; inhibition (Onchocerca volvulus [5]): Active; inhibition (Onchocerca volvulus [6]): inactive; inhibition (Onchocerca volvulus [7]): inactive
CC(C)c1cc(C(=O)Nc2ccccc2)c(O)c(C(C)C)c1	100%	50%		
COc1ccc(NC(=O)c2cc(Cl)cc(Cl)c2O)cc1	100%	50%		
O=C(Nc1ccc(Br)cc1)c1cc(I)cc(I)c1O	100%	100%	6.17	
COc1ccc(NC(=O)c2cc(Br)cc(Br)c2O)cc1	100%	50%	5.26	
Cc1ccc(NC(=O)c2cc(C(C)C)cc(C(C)C)c2O)cc1	50%	25%		
Cc1ccc(NC(=O)c2cc(I)ccc2O)cc1	50%	21%		
Cc1cc(C(C#N)c2ccc(Cl)cc2)c(Cl)cc1NC(=O)c1cc(I)cc(I)c1O (stereo not given) [CLOSANTEL]	100%	0%	5.80	Activity (Onchocerca volvulus [3]): inactive; inhibition at 100 µM (Onchocerca volvulus [5]; 144 h): 97.6%; pKi (Chitinase): 6.33
O=C(Nc1ccc(Cl)cc1)c1cc(Cl)cc(Cl)c1O	100%	29%	4.91	
CC(C)c1ccc(NC(=O)c2cc(I)cc(I)c2O)cc1	100%	100%	5.80	
O=C(Nc1ccc(Cl)cc1)c1cc(Br)cc(Br)c1O	100%	35%		
O=C(Nc1ccc(F)cc1)c1cc(I)cc(I)c1O	100%	100%	6.06	
CC(C)c1cc(C(=O)Nc2ccc(Cl)cc2)c(O)c(C(C)C)c1	100%	100%		Activity (Onchocerca volvulus [3]): inactive; Activity (HEK-293T [8]): Active; Activity (HEK-293T [9]): Active; inhibition (Onchocerca volvulus [5]): Active; inhibition (Onchocerca volvulus [6]): inactive; inhibition (Onchocerca volvulus [7]): inactive
Cc1ccc(NC(=O)c2cc(Br)cc(Br)c2O)cc1	100%	100%		
COc1ccc(NC(=O)c2cc(I)ccc2O)cc1	100%	100%		
O=C(Nc1ccccc1)c1cc(Br)cc(Br)c1O [METABROMSALAN]	100%	50%		
O=C(Nc1ccccc1)c1cc(I)cc(I)c1O	100%	100%		
CC(C)[C@@H]1NC(=O)[C@H](C)OC(=O)[C@@H](C(C)C)NC(=O)[C@@H](C(C)C)OC(=O)[C@H](C(C)C)NC(=O)[C@H](C)OC(=O)[C@@H](C(C)C)NC(=O)[C@@H](C(C)C)OC(=O)[C@H](C(C)C)NC(=O)[C@H](C)OC(=O)[C@@H](C(C)C)NC(=O)[C@@H](C(C)C)OC1=O				Activity (HEK-293T [10]): Active
Cc1ccc(NC(=O)c2cc(I)cc(I)c2O)cc1	100%	100%	5.77	
O=C(Nc1ccccc1)c1cc(I)ccc1O	100%	25%		
COc1ccc(NC(=O)c2cc(I)cc(I)c2O)cc1	100%	100%	5.06	
Cc1ccc(NC(=O)c2cc(Cl)cc(Cl)c2O)cc1	100%	50%		
O=C(Nc1ccccc1)c1cc(Cl)cc(Cl)c1O	100%	25%		
O=C(Nc1ccc(Cl)cc1)c1cc(I)cc(I)c1O	100%	0%	5.24	
